Entries after “also recorded” stand apart in the source; their conditions may differ. Read-outs that look alike come from different tables or passages of the source.
Tests used:
[1] = system: patients with AIS; experiment: All adverse events, AMFIS phase II trial; type: in vivo, human
How it was run: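 Double-blind, 2:1 stratified block randomization by age (<75, 75–90 years) against a placebo vial of 50 mg D-mannitol. Patients were aged 20–90 with new DWI lesions and treated within 24 h of onset. AEs were monitored from infusion start to 3 days after the intervention ended, with close blood-pressure watch. Severity was graded on five levels (mild to death), and an independent committee judged causality.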

[2] = system: patients with AIS; experiment: Intracerebral hemorrhage on CT and MRI, AMFIS trial; type: in vivo, human; details: Day 1 to Day 90
How it was run: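 Patients (20–90 years, new DWI lesion, treated within 24 h of onset) were randomized 2:1 to adrenomedullin or a D-mannitol placebo under double-blind conditions. Non-contrast CT was performed at 24 h and on Day 7, and MRI on Day 90.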

[3] = type: in vivo; details: human, plasma, 9 ng/kg/min, mean ± SD
[4] = system: healthy volunteers; details: cited from earlier work
[5] = system: patients with AIS; experiment: NIHSS score, primary efficacy endpoint, AMFIS trial; type: in vivo, human
How it was run: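 Trained stroke neurologists scored NIHSS at baseline, 8, 24 and 72 h after infusion start, and on Day 7, keeping the same examiner per patient where possible. Least square means with 95% CI came from generalized estimating equations. Fixed effects were treatment, time point and treatment×time, with baseline NIHSS as covariate. The same model compared the pulsed and continuous-pulsed groups.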

[6] = patients receiving adrenomedullin, n=40

## CC[C@H](C)[C@H](NC(=O)[C@H](CCC(N)=O)NC(=O)[C@H](Cc1c[nH]cn1)NC(=O)[C@H](C)NC(=O)[C@H](CC(C)C)NC(=O)[C@H](CCCCN)NC(=O)[C@H](CCC(N)=O)NC(=O)[C@@H](NC(=O)[C@@H](NC(=O)[C@@H]1CSSC[C@H](NC(=O)CNC(=O)[C@H](Cc2ccccc2)NC(=O)[C@H](CO)NC(=O)[C@H](CCCNC(=N)N)NC(=O)[C@H](CC(C)C)NC(=O)CNC(=O)[C@H](CCC(N)=O)NC(=O)[C@H](Cc2ccccc2)NC(=O)[C@H](CC(N)=O)NC(=O)[C@H](CC(N)=O)NC(=O)[C@H](CCSC)NC(=O)[C@H](CO)NC(=O)[C@H](CCC(N)=O)NC(=O)[C@H](CCCNC(=N)N)NC(=O)[C@@H](N)Cc2ccc(O)cc2)C(=O)N[C@@H](CCCNC(=N)N)C(=O)N[C@@H](Cc2ccccc2)C(=O)NCC(=O)N[C@@H]([C@@H](C)O)C(=O)N1)[C@@H](C)O)C(C)C)C(=O)N[C@@H](Cc1ccc(O)cc1)C(=O)N[C@@H](CCC(N)=O)C(=O)N[C@@H](Cc1ccccc1)C(=O)N[C@H](C(=O)N[C@@H](CC(=O)O)C(=O)N[C@@H](CCCCN)C(=O)N[C@@H](CC(=O)O)C(=O)N[C@@H](CCCCN)C(=O)N[C@@H](CC(=O)O)C(=O)N[C@@H](CC(N)=O)C(=O)N[C@H](C(=O)N[C@@H](C)C(=O)N1CCC[C@H]1C(=O)N[C@@H](CCCNC(=N)N)C(=O)N[C@@H](CO)C(=O)N[C@@H](CCCCN)C(=O)N[C@H](C(=O)N[C@@H](CO)C(=O)N1CCC[C@H]1C(=O)N[C@@H](CCC(N)=O)C(=O)NCC(=O)N[C@@H](Cc1ccc(O)cc1)C(N)=O)[C@@H](C)CC)C(C)C)[C@@H](C)O [adrenomedullin]
[1]; C/P-AM
  patients with AEs, n (%, 95% CI): 14
[1]; P-AM
  patients with AEs, n (%, 95% CI): 11
[1]; adrenomedullin group, n=40
  cases of drop in blood pressure: 10.0%
  cases of low blood pressure: 2.5%
[1]; first-half and second-half cohorts
  life-threatening AEs or death: No life-threatening AEs or death were reported
[1]; in vivo
  Laboratory tests: no clinically significant changes
[1]; non-severe, non-embolic AIS
  tolerability: well tolerated
[1]; [6]
  SAEs related to the intervention: Neither intervention-related serious adverse events nor severe adverse events were observed; also recorded: no “SAEs related to the intervention” were reported; also recorded: No SAEs were observed
  Severe AEs (grade 3): observed only in the placebo group
[2]
  intracerebral hemorrhage on CT and MRI: no intracerebral hemorrhage was observed
[3]; C/P-AM
  Cmax: 0.061 ng/mL
[3]; P-AM
  Cmax: 0.0442 ng/mL
[4]
  half-life: < 60 min
[4]; dose of 9 ng/kg/min
  blood levels of adrenomedullin: 10 to 20 pg/mL
[4]; healthy volunteers
  severe adverse events: no severe adverse events
[5]; 7-day, AM minus placebo, GEE model
  Intergroup difference in NIHSS changes, LSM (95% CI): 0.32 (−0.91–1.56)
[5]; 7-day, AM n=40, GEE model
  NIHSS changes from pre-treatment, LSM (SE; 95% CI in text): −0.76
[5]; 7-day, C/P-AM minus P-AM, GEE
  Intergroup difference in NIHSS changes, LSM (95% CI): 0.67 (−0.64–1.98)
[5]; 7-day, C/P-AM, GEE, dose-finding analysis
  NIHSS changes from pre-treatment, LSM (SE; 95% CI in text): −0.42
[5]; 7-day, P-AM, GEE, dose-finding analysis
  NIHSS changes from pre-treatment, LSM (SE; 95% CI in text): −1.08
[5]; 8-h, AM minus placebo, GEE model
  Intergroup difference in NIHSS changes, LSM (95% CI): 0.25 (−0.24–0.74)
[5]; 8-h, C/P-AM minus P-AM, GEE
  Intergroup difference in NIHSS changes, LSM (95% CI): 0.52 (−0.12–1.16)
[5]; 24-h, AM minus placebo, GEE model
  Intergroup difference in NIHSS changes, LSM (95% CI): 0.15 (−0.46–0.75)
[5]; 24-h, C/P-AM minus P-AM, GEE
  Intergroup difference in NIHSS changes, LSM (95% CI): 0.62 (−0.29–1.53)
[5]; 72-h, AM minus placebo, GEE model
  Intergroup difference in NIHSS changes, LSM (95% CI): 0.35 (−0.93–1.63)
[5]; 72-h, C/P-AM minus P-AM, GEE
  Intergroup difference in NIHSS changes, LSM (95% CI): 0.32 (−1.09–1.72)
[5]; C/P-AM
  mean change in the NIHSS score from pre-treatment to Day 7: −0.45
  median change in the NIHSS score from pre-treatment to Day 7: −0.5
[5]; P-AM
  mean change in the NIHSS score from pre-treatment to Day 7: −1.05
  median change in the NIHSS score from pre-treatment to Day 7: −1
[5]; in vivo
  efficacy on NIHSS scores: not demonstrated
[5]; [6]
  mean change in the NIHSS score from pre-treatment to Day 7: −0.75
  median change in the NIHSS score from pre-treatment to Day 7: −1.00

Source: article PMC11605132 (eClinicalMedicine, 2024)
